Source: PubChem (several laboratories)
Hits are enriched below; roughly 0.89% of the tested compounds scored in any of these assays.
Arr AP2 block = inhibitors of beta-arrestin/AP2 binding, primary screen, biochemical, GPCR trafficking, flow cytometry | FITC-arrestin peptide / GST-AP2 beads; AP2 beta2 appendage carries R879A mutation | 0.31% of 340,000 active | inhibition, % at 10 µM | AID 504490, 2011 | beta-arrestin 1 C-terminal peptide binding to AP2 beta2-adaptin appendage (human);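 active means inhibition above a set limit, near 3 SD of compounds lacking own fluorescence, cut at about 54% in these data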
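system = GST-tagged AP2 beta2-adaptin appendage (R879A) on 4 µm glutathione beads | reagent = FITC-labelled arrestin peptide probe, 50 nM final | schedule = compound with beads 12 min RT, then probe 1 h RT | signal = HyperCyt-sampled flow cytometry, FL1 channel, ex 488/em 535 nm | read-out = percent response from loss of bead-bound FITC fluorescence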
PG9 Ab binder = binders of HIV-1 gp120 antibody PG9, primary screen, biochemical, TR-FRET; HIV-1 gp120 / PG9 antibody interaction; TR-FRET gp120-PG9 antibody binding; inhibition, % at 6.7 µM; 0.43% of 360,000 active; in the data active means inhibition above about 8.5%
ABCB6 inh MLPCN = ABCB6 transporter inhibitors, primary screen, K562-ABCB6 cells, flow cytometry, MLPCN library; ATP-binding cassette sub-family B member 6 (Homo sapiens), Q9NP58; K562-ABCB6 porphyrin accumulation, 1 h; stronger effect = lower value; fluorescence ratio to DMSO, % at 10 µM; 0.19% of 360,000 active;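 active means fluorescence ratio to DMSO below 75%, the collection mean minus 3 SD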;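 further: signal is porphyrin accumulated inside mitochondria; lower ratio means ABCB6 inhibition with less porphyrin fluorescence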
iPSC survival up = enhancers of single-cell hiPSC survival, primary screen, ATPlite luminescence; 100% = ROCK inhibitor wells, 0% = DMSO; 0.044% of 360,000 active; survival enhancement, % at 20 µM; in the data active means survival enhancement above about 18%;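 further: cells exposed to compounds for 16 hours before the ATP read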
Arr AP2 CP1 = inhibitors of arrestin peptide binding to AP2, confirmation, biochemical, cherry pick 1, flow cytometry beads | shares compounds with Arr AP2 block | GST-AP2 beads, FITC arrestin peptide binding; GST-fused beta2-adaptin appendage, R879A mutant | inhibition, % at 10 µM | 2% of 1,300 active;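 active means inhibition above a set limit, roughly 3 SD of non-fluorescent compound noise, cut at about 38% in these data; inactive means inhibition at or below that limit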;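 further: loss of bead fluorescence from 50 nM FITC arrestin peptide bound to appendage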
Target sequence (P63010 whole entry, looked up, the tested form may be a part, one chain of several): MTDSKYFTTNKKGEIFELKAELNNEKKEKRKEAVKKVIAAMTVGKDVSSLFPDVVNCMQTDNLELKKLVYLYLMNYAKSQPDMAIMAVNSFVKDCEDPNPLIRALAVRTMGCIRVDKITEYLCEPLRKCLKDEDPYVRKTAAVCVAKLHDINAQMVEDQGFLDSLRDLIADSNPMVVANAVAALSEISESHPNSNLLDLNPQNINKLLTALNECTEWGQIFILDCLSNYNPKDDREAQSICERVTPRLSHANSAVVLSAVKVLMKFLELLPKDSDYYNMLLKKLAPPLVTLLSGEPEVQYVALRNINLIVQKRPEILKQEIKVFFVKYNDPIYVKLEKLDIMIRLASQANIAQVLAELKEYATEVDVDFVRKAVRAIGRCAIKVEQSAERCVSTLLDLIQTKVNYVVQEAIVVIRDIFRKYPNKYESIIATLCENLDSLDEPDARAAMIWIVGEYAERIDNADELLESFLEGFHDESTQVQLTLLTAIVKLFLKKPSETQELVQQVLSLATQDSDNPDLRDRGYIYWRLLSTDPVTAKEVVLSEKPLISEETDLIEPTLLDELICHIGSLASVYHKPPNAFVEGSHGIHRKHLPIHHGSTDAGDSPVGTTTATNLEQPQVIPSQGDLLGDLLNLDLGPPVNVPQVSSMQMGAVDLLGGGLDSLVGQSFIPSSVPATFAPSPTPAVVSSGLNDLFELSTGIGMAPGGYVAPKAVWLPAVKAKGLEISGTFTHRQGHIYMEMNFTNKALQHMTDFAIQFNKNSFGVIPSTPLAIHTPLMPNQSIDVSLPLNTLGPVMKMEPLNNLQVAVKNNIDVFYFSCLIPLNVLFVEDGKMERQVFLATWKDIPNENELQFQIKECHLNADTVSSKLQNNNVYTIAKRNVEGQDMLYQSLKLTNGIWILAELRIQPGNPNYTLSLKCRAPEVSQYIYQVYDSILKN
GST GSH counter = GST-fluorescein capture on glutathione beads, confirmation, artefact control for arrestin-AP2 inhibitor project, biochemical, cherry pick 1, flow cytometry. shares compounds with Arr AP2 block. AID 588338, 2011. 2% of 1,300 active. inhibition, % at 10 µM. GST-fluorescein binding to GSH beads, fluorescence, counter-screen;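 active means inhibition above 50%, about 3 SD of the inhibition seen with non-fluorescent compounds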;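 further: fluorescein maleimide labelled GST captured on 4 micron glutathione beads; higher means more loss of bead fluorescence from quenching or blocked binding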
PG9 bind confirm = binders of anti-gp120 antibody PG9, confirmation, biochemical, TR-FRET; TR-FRET PG9 antibody binding; inhibition, % at 6.7 µM; 90% of 1,500 active; shares compounds with PG9 Ab binder; in the data active means inhibition above about 9%
PGV04 Ab binding = binders of control antibody PGV04, counter-screen for PG9 antibody binder project, biochemical, TR-FRET, distinct HIV envelope site | TR-FRET PGV04 antibody-gp120 binding | inhibition, % at 6.7 µM | shares compounds with PG9 Ab binder | AID 651604, 2012 | 95% of 1,500 active; in the data active means inhibition above about 9.5%
Hits are given with their value; . = inactive; / = no result given.

SMILES	Arr AP2 block	PG9 Ab binder	ABCB6 inh MLPCN	iPSC survival up	Arr AP2 CP1	GST GSH counter	others
O=C(NCCc1cccc(F)c1)C1CCC(=O)N(CCCc2ccccc2)C1 (stereo not given)	62	.	.	.	.	.
CCOC(=O)C1=CCN(S(=O)(=O)c2ccc(Br)cc2)C1c1cccc(Cl)c1 (stereo not given)	/	.	/	/	/	/
CC1CCN(C(=O)c2ncn3c2c(=O)[nH]c2ccc(Br)cc23)CC1	/	9.1	.	.	/	/	PG9 bind confirm=13.7;PGV04 Ab binding=17.8
CCN(CC)c1ccc(C(=O)OCC(=O)N(C(C)C)C(C)C)cc1	.	.	.	.	/	/
N#Cc1ccc(-c2ccc(OCC(=O)Nc3cccnc3)cc2)cc1	.	.	.	.	/	/
O=C(NCc1ccccc1OC(F)(F)F)C1CCC(=O)N(CCc2ccccn2)C1 (stereo not given)	58	.	.	.	.	.
Cc1ccc(C(=O)OCC(=O)NC2CCS(=O)(=O)C2)c(C)c1 (stereo not given)	.	.	.	.	/	/
CCCN1CCCCC(NC(=O)c2ccc(-c3ccccc3)cc2)C1=O (stereo not given)	/	.	/	/	/	/
CC(C)N1C/C(=C/c2cccnc2)C(=O)/C(=C/c2cccnc2)C1	.	.	.	.	/	/
COc1ccc(/C=C/C(=O)NC(=S)NNC(=O)c2c(-c3ccccc3)noc2C)cc1	.	.	.	.	/	/
Cc1nc(SCCc2nc3ccccc3[nH]2)c2oc3ccccc3c2n1	.	29	.	.	/	/	PG9 bind confirm=11;PGV04 Ab binding=13
Cc1nc(SCC(=O)Nc2ccc(F)cc2)c2oc3ccccc3c2n1	.	45	.	.	/	/	PG9 bind confirm=78;PGV04 Ab binding=85
CC(=O)Nc1ccc(S(=O)(=O)N(C)c2ccccc2)cc1	.	.	.	.	/	/
CN(C)CCCN1C(=O)C(O)=C(C(=O)c2cc3ccccc3o2)C1c1ccccc1 (stereo not given)	.	35.6	.	.	/	/	PG9 bind confirm=37.1;PGV04 Ab binding=55.1
CSc1ccc(C#N)cc1NC(=O)c1ccccc1	.	.	.	.	/	/
COC(=O)C1=C(C)N(C)C(=NCc2ccccc2)NC1c1ccc(F)cc1 (stereo not given)	/	.	/	/	/	/
CCn1c(=O)n(CC)c2cc(N3CCCC3)c(NC(=O)c3ccccc3OC)cc21	.	.	.	.	/	/
COc1ccc(-c2csc(NC(=S)NC(=O)/C=C/c3ccco3)n2)cc1Br	88	.	.	.	.	.
COc1ccc(NC(=O)Cc2ccc(Cl)c(Cl)c2)cn1	.	.	.	.	/	/
Cc1nc(SCC(=O)Nc2nc3ccccc3s2)c(C#N)c(C)c1C	.	.	.	.	/	/
CC(C)COc1ccc(C(=O)NC(=S)Nc2ccc(CN3CCOCC3)cc2)cc1	103	.	.	.	.	.
COc1ccccc1CN1CC(C(=O)NCc2cccc(Cl)c2)CCC1=O (stereo not given)	.	.	.	.	/	/
O=C(Nc1ccc(NC(=O)c2cccs2)c(Cl)c1)c1cccs1	55	.	.	.	.	.
COC(=O)C1=C(C)N(Cc2ccccc2C(F)(F)F)C(=NCc2ccc(OC)cc2)NC1c1ccc(F)cc1 (stereo not given)	/	.	/	/	/	/
CC(=O)Nc1ccc(NC(=O)COc2ccc(-c3ccc(C#N)cc3)cc2)cc1	.	9.0	.	.	/	/	PG9 bind confirm=12;PGV04 Ab binding=18
SMILES	Arr AP2 block	PG9 Ab binder	ABCB6 inh MLPCN	iPSC survival up	Arr AP2 CP1	GST GSH counter	others
O=C(CSc1nc2ccccc2nc1SCC(=O)N1CCOCC1)N1CCOCC1	.	.	.	.	/	/
COc1ccc(CCN(Cc2cc3cccc(C)c3[nH]c2=O)C(=O)NC2CCCCC2)cc1OC	.	.	.	.	.	.
Cc1c(C(=O)N(Cc2ccccc2)C(C)C)cnn1-c1ccccc1	.	.	.	.	/	/
COC(=O)C1=C(C)N(C)C(=NCc2cccc(C(F)(F)F)c2)NC1c1ccccc1 (stereo not given)	/	.	/	/	/	/
COc1ccccc1NC(=O)N(Cc1ccco1)Cc1cc2cccc(C)c2[nH]c1=O	.	.	.	.	/	/
COC(=O)c1cc2c(c3c4ccccc4n(S(=O)(=O)c4ccc(OC)cc4)c13)C(=O)N(Cc1ccc(N(C)C)cc1)C2	/	.	/	/	/	/
Cc1cc(NC(=O)COC(=O)CCS(=O)(=O)c2cc(Cl)ccc2Cl)no1	57	.	.	.	.	.
Cc1cccc(C(=O)Nc2c(C#N)c(C)c(C)n2Cc2ccccc2)c1	.	.	.	.	/	/
COC(=O)c1cc2c(c3c4ccccc4n(S(=O)(=O)c4ccc(C)cc4)c13)C(=O)N(CC(C)C)C2	/	.	/	/	/	/
COc1ccccc1C(=O)Nc1nnc(S(=O)(=O)N2CCCCC2)s1	64	36	.	.	.	.	PG9 bind confirm=35;PGV04 Ab binding=42
COc1ccc2oc(C(=O)Nc3nc(C)cs3)c(C)c2c1	63	8.8	.	.	.	.	PG9 bind confirm=13;PGV04 Ab binding=17
Nc1ccccc1Nc1ccccc1	.	.	.	.	/	/
C[C@@H]1ON(C)[C@H]2C[C@H]3c4cc(N5CCN(C)CC5)ccc4CCN3C[C@@H]12	/	.	/	/	/	/
O=C(C1=C(O)C(=O)N(CCCn2ccnc2)C1c1cccc(Br)c1)c1ccco1 (stereo not given)	55	14	.	.	.	.	PG9 bind confirm=15;PGV04 Ab binding=15
CC1=N/C(=C/c2cccnc2)C(=O)O1	.	.	.	.	/	/
CC(=O)Nc1ccc(S(=O)(=O)NC(C(=O)O)C(C)O)cc1 (stereo not given)	54	.	.	.	.	.
Cn1c(=O)n(C)c2cc(N3CCOCC3)c(NC(=O)c3ccc(F)cc3)cc21	.	.	.	.	.	.
